{"source": "ChEMBL document CHEMBL4145521", "about": "“Regioselective synthesis of 3,4-diaryl-5-unsubstituted isoxazoles, analogues of natural cytostatic combretastatin A4” (Eur J Med Chem, 2018)", "assay_type_in_all_cases": "functional", "key": {"MOLT-4 [1]": {"system": "MOLT-4", "experiment": "Cytotoxicity against human MOLT4 cells assessed as cell growth at 100 uM incubated for 48 hrs by sulforhodamine B assay relative to control", "settings": "MOLT-4, 48 h, read-out: Activity"}, "HCT-116": {"system": "HCT-116", "experiment": "Cytotoxicity against human HCT116 cells assessed as cell growth at 10 uM incubated for 48 hrs by sulforhodamine B assay relative to control", "settings": "HCT-116, 48 h, read-out: Activity"}, "DU-145 [2]": {"system": "DU-145", "experiment": "Cytotoxicity against human DU145 cells incubated for 48 hrs by sulforhodamine B assay", "settings": "DU-145, 48 h"}, "SN12C": {"system": "SN12C", "experiment": "Cytotoxicity against human SN12C cells incubated for 48 hrs by sulforhodamine B assay"}, "ACHN": {"system": "ACHN", "experiment": "Cytotoxicity against human ACHN cells assessed as cell growth at 0.01 uM incubated for 48 hrs by sulforhodamine B assay relative to control", "settings": "read-out: Activity"}, "CAKI-1": {"system": "CAKI-1", "experiment": "Cytotoxicity against human Caki1 cells assessed as cell growth at 10 uM incubated for 48 hrs by sulforhodamine B assay relative to control", "settings": "CAKI-1, 48 h, read-out: Activity"}, "U-251": {"system": "U-251", "experiment": "Cytotoxicity against human U251 cells assessed as cell growth at 1 uM incubated for 48 hrs by sulforhodamine B assay relative to control", "settings": "U-251, 48 h, read-out: Activity"}, "HCC 2998": {"system": "HCC 2998", "experiment": "Cytotoxicity against human HCC2998 cells assessed as cell growth at 10 uM incubated for 48 hrs by sulforhodamine B assay relative to control", "settings": "HCC 2998, 48 h, read-out: Activity"}, "MCF7 [3]": {"system": "MCF7", "experiment": "Cytotoxicity against human MCF7 cells incubated for 48 hrs by sulforhodamine B assay", "settings": "MCF7, 48 h"}, "OVCAR-3": {"system": "OVCAR-3", "experiment": "Cytotoxicity against human OVCAR3 cells assessed as cell growth at 0.01 uM incubated for 48 hrs by sulforhodamine B assay relative to control", "settings": "OVCAR-3, 48 h, read-out: Activity"}, "SF-539 [4]": {"system": "SF-539", "experiment": "Cytotoxicity against human SF539 cells assessed as cell growth at 0.01 uM incubated for 48 hrs by sulforhodamine B assay relative to control", "settings": "SF-539, 48 h, read-out: Activity"}, "IGROV-1": {"system": "IGROV-1", "experiment": "Cytotoxicity against human IGROV1 cells assessed as cell growth at 1 uM incubated for 48 hrs by sulforhodamine B assay relative to control", "settings": "IGROV-1, 48 h, read-out: Activity"}, "Paracentrotus lividus": {"system": "Paracentrotus lividus", "experiment": "Antimitotic activity against Paracentrotus lividus embryo assessed as embryo spinning after 15 mins to 20 hrs by light microscopy", "method_in_brief": "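Free-swimming blastulae from the same culture were used just after hatching (8–10 h post-fertilization). They were kept in filtered seawater at room temperature and exposed to 2-fold decreasing concentrations. Spinning at the well bottom instead of forward swimming was monitored from 15 min to 20 h under light microscopy. The effective threshold concentration was recorded from duplicates.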"}, "NCI-H226": {"system": "NCI-H226", "experiment": "Cytotoxicity against human NCI-H226 cells assessed as cell growth at 1 uM incubated for 48 hrs by sulforhodamine B assay relative to control", "settings": "NCI-H226, 48 h, read-out: Activity"}, "BT-549": {"system": "BT-549", "experiment": "Cytotoxicity against human BT549 cells assessed as cell growth at 1 uM incubated for 48 hrs by sulforhodamine B assay relative to control", "settings": "BT-549, 48 h, read-out: Activity"}, "MOLT-4 [5]": {"system": "MOLT-4", "experiment": "Cytotoxicity against human MOLT4 cells assessed as cell growth at 10 uM incubated for 48 hrs by sulforhodamine B assay relative to control", "settings": "MOLT-4, 48 h, read-out: Activity"}, "HT-29": {"system": "HT-29", "experiment": "Cytotoxicity against human HT-29 cells assessed as cell growth at 1 uM incubated for 48 hrs by sulforhodamine B assay relative to control", "settings": "HT-29, 48 h, read-out: Activity"}, "SF-539 [6]": {"system": "SF-539", "experiment": "Cytotoxicity against human SF539 cells assessed as cell growth at 10 uM incubated for 48 hrs by sulforhodamine B assay relative to control", "settings": "SF-539, 48 h, read-out: Activity"}, "RPMI-8226": {"system": "RPMI-8226", "experiment": "Cytotoxicity against human RPMI8226 cells assessed as cell growth at 10 uM incubated for 48 hrs by sulforhodamine B assay relative to control", "settings": "RPMI-8226, 48 h, read-out: Activity"}, "CCRF-CEM [7]": {"system": "CCRF-CEM", "experiment": "Cytotoxicity against human CCRF-CEM cells assessed as cell growth at 10 uM incubated for 48 hrs by sulforhodamine B assay relative to control", "settings": "read-out: Activity"}, "SK-MEL-28": {"system": "SK-MEL-28", "experiment": "Cytotoxicity against human SK-MEL-28 cells assessed as cell growth at 100 uM incubated for 48 hrs by sulforhodamine B assay relative to control", "settings": "SK-MEL-28, 48 h, read-out: Activity"}, "SW-620": {"system": "SW-620", "experiment": "Cytotoxicity against human SW620 cells assessed as cell growth at 10 uM incubated for 48 hrs by sulforhodamine B assay relative to control", "settings": "SW-620, 48 h, read-out: Activity"}, "DU-145 [8]": {"system": "DU-145", "experiment": "Cytotoxicity against human DU145 cells assessed as cell growth at 1 uM incubated for 48 hrs by sulforhodamine B assay relative to control", "settings": "DU-145, 48 h, read-out: Activity"}, "MCF7 [9]": {"system": "MCF7", "experiment": "Cytotoxicity against human MCF7 cells assessed as cell growth at 0.01 uM incubated for 48 hrs by sulforhodamine B assay relative to control", "settings": "MCF7, 48 h, read-out: Activity"}, "MDA-MB-435": {"system": "MDA-MB-435", "experiment": "Cytotoxicity against human MDA-MB-435 cells assessed as cell growth at 10 uM incubated for 48 hrs by sulforhodamine B assay relative to control", "settings": "MDA-MB-435, 48 h, read-out: Activity"}, "Hs-578T": {"system": "Hs-578T", "experiment": "Cytotoxicity against human Hs 578T cells incubated for 48 hrs by sulforhodamine B assay"}, "A498 [10]": {"system": "A498", "experiment": "Cytotoxicity against human A498 cells assessed as cell growth at 10 uM incubated for 48 hrs by sulforhodamine B assay relative to control", "settings": "A498, 48 h, read-out: Activity"}, "A498 [11]": {"system": "A498", "experiment": "Cytotoxicity against human A498 cells assessed as cell growth at 0.01 uM incubated for 48 hrs by sulforhodamine B assay relative to control", "settings": "A498, 48 h, read-out: Activity"}, "SNB-19": {"system": "SNB-19", "experiment": "Cytotoxicity against human SNB19 cells assessed as cell growth at 100 uM incubated for 48 hrs by sulforhodamine B assay relative to control", "settings": "SNB-19, 48 h, read-out: Activity"}, "RXF 393": {"system": "RXF 393", "experiment": "Cytotoxicity against human RXF393 cells assessed as cell growth at 1 uM incubated for 48 hrs by sulforhodamine B assay relative to control", "settings": "RXF 393, 48 h, read-out: Activity"}, "CCRF-CEM [12]": {"system": "CCRF-CEM", "experiment": "Cytotoxicity against human CCRF-CEM cells assessed as cell growth at 1 uM incubated for 48 hrs by sulforhodamine B assay relative to control", "settings": "read-out: Activity"}, "[13]": {"settings": "read-out: LC50 (the source's name)"}, "[14]": {"settings": "read-out: pLC50 (the source's name) (converted)"}}}
{"compound": "COc1ccc(-c2nocc2-c2cc(OC)c(OC)c(OC)c2)cc1", "values": [{"measurement": "growth at 100 µM", "setting": "MOLT-4 [1]", "value": 5, "unit": "%"}, {"measurement": "growth at 10 µM", "setting": "HCT-116", "value": 6, "unit": "%"}, {"measurement": "GI50", "setting": "DU-145 [2]; read-out: GI50", "value": 0.244, "unit": "µM"}, {"measurement": "CC50", "setting": "DU-145 [2]; [13]", "value": "> 100", "unit": "µM"}, {"measurement": "TGI", "setting": "DU-145 [2]; read-out: TGI", "value": "> 100", "unit": "µM"}, {"measurement": "GI50", "setting": "DU-145 [2]; read-out: pGI50 (converted)", "value": 0.245, "unit": "µM"}, {"measurement": "CC50", "setting": "DU-145 [2]; [14]", "value": "> 100", "unit": "µM"}, {"measurement": "TGI", "setting": "DU-145 [2]; read-out: pTGI", "value": "> 100", "unit": "µM"}, {"measurement": "GI50", "setting": "SN12C; read-out: GI50", "value": 0.825, "unit": "µM"}, {"measurement": "LC50", "setting": "SN12C; read-out: LC50", "value": "> 100", "unit": "µM"}, {"measurement": "TGI", "setting": "SN12C; read-out: TGI", "value": 92.6, "unit": "µM"}, {"measurement": "GI50", "setting": "SN12C; read-out: pGI50 (converted)", "value": 0.832, "unit": "µM"}, {"measurement": "LC50", "setting": "SN12C; read-out: pLC50 (converted)", "value": "> 100", "unit": "µM"}, {"measurement": "TGI", "setting": "SN12C; read-out: pTGI (converted)", "value": 93.3, "unit": "µM"}, {"measurement": "growth at 0.01 µM", "setting": "ACHN", "value": 94, "unit": "%"}, {"measurement": "growth at 10 µM", "setting": "CAKI-1", "value": 36, "unit": "%"}, {"measurement": "growth at 1 µM", "setting": "U-251", "value": 22, "unit": "%"}, {"measurement": "growth at 10 µM", "setting": "HCC 2998", "value": 25, "unit": "%"}, {"measurement": "GI50", "setting": "MCF7 [3]; read-out: GI50", "value": 0.0408, "unit": "µM"}, {"measurement": "LC50", "setting": "MCF7 [3]; read-out: LC50", "value": "> 100", "unit": "µM"}, {"measurement": "TGI", "setting": "MCF7 [3]; read-out: TGI", "value": "> 100", "unit": "µM"}, {"measurement": "GI50", "setting": "MCF7 [3]; read-out: pGI50 (converted)", "value": 0.0407, "unit": "µM"}, {"measurement": "LC50", "setting": "MCF7 [3]; read-out: pLC50 (converted)", "value": "> 100", "unit": "µM"}, {"measurement": "TGI", "setting": "MCF7 [3]; read-out: pTGI", "value": "> 100", "unit": "µM"}, {"measurement": "growth at 0.01 µM", "setting": "OVCAR-3", "value": 100, "unit": "%"}, {"measurement": "growth at 0.01 µM", "setting": "SF-539 [4]", "value": 86, "unit": "%"}, {"measurement": "growth at 1 µM", "setting": "IGROV-1", "value": 47, "unit": "%"}, {"measurement": "EC", "setting": "Paracentrotus lividus", "value": 1, "unit": "µM"}, {"measurement": "growth at 1 µM", "setting": "NCI-H226", "value": 75, "unit": "%"}, {"measurement": "growth at 1 µM", "setting": "BT-549", "value": 33, "unit": "%"}, {"measurement": "growth at 10 µM", "setting": "MOLT-4 [5]", "value": 26, "unit": "%"}, {"measurement": "growth at 1 µM", "setting": "HT-29", "value": 2, "unit": "%"}, {"measurement": "growth at 10 µM", "setting": "SF-539 [6]", "value": 2, "unit": "%"}, {"measurement": "growth at 10 µM", "setting": "RPMI-8226", "value": 16, "unit": "%"}, {"measurement": "growth at 10 µM", "setting": "CCRF-CEM [7]", "value": 24, "unit": "%"}, {"measurement": "growth at 100 µM", "setting": "SK-MEL-28", "value": -5, "unit": "%"}, {"measurement": "growth at 10 µM", "setting": "SW-620", "value": 19, "unit": "%"}, {"measurement": "growth at 1 µM", "setting": "DU-145 [8]", "value": 17, "unit": "%"}, {"measurement": "growth at 0.01 µM", "setting": "MCF7 [9]", "value": 86, "unit": "%"}, {"measurement": "growth at 10 µM", "setting": "MDA-MB-435", "value": -29, "unit": "%"}, {"measurement": "GI50", "setting": "Hs-578T; read-out: GI50", "value": 0.396, "unit": "µM"}, {"measurement": "CC50", "setting": "Hs-578T; [13]", "value": "> 100", "unit": "µM"}, {"measurement": "TGI", "setting": "Hs-578T; read-out: TGI", "value": "> 100", "unit": "µM"}, {"measurement": "GI50", "setting": "Hs-578T; read-out: pGI50 (converted)", "value": 0.398, "unit": "µM"}, {"measurement": "CC50", "setting": "Hs-578T; [14]", "value": "> 100", "unit": "µM"}, {"measurement": "TGI", "setting": "Hs-578T; read-out: pTGI", "value": "> 100", "unit": "µM"}, {"measurement": "growth at 10 µM", "setting": "A498 [10]", "value": -13, "unit": "%"}, {"measurement": "growth at 0.01 µM", "setting": "A498 [11]", "value": 73, "unit": "%"}, {"measurement": "growth at 100 µM", "setting": "SNB-19", "value": 8, "unit": "%"}, {"measurement": "growth at 1 µM", "setting": "RXF 393", "value": -7, "unit": "%"}, {"measurement": "growth at 1 µM", "setting": "CCRF-CEM [12]", "value": 24, "unit": "%"}]}
